Results from paper PMC11904594 (Current Research in Microbial Sciences, 2025).
Peptide text beside a SMILES is read from it.

Columns and labels:
[1] = test system: 11 bacterial strains (S. aureus, P. aeruginosa, A. baumannii, K. pneumoniae, E. coli); experiment: Antimicrobial activity screening, summary over groups of strains; type: cell-based; conditions: 50 µg/ml screen
A. baumannii ATCC 19606 = experiment: Antimicrobial activity screening; type: cell-based, Acinetobacter baumannii; conditions: 50 µg/ml screen
[2] = test system: Galleria mellonella larvae; experiment: In vivo toxicity in Galleria mellonella larvae; conditions: G. mellonella larvae, N=10 per group
Method in brief: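 Sixth-instar Galleria mellonella larvae (200–300 mg) were held in sawdust at 4 °C until use. Groups of ten were injected with 10 μl of test compound, colistin or 0.9 % NaCl saline control into the second rear proleg, then kept at 30 °C.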

CC[C@H](C)[C@H](NC(=O)[C@@H](CCCCN)NC(=O)[C@H](CCCCN)NC(=O)[C@H](Cc1ccccc1)NC(=O)[C@H](CC(C)C)NC(=O)[C@H](CCCCN)NC(=O)[C@@H](N)CCCCN)C(=O)N[C@@H](CC(C)C)C(=O)N[C@@H](CCCCN)C(=O)N[C@@H](Cc1ccc(O)cc1)C(=O)N[C@@H](CC(C)C)C(N)=O [BP146]
growth reduction in all strains except P. aeruginosa ST175–1 [1]: at least 89%

CC[C@H](C)[C@H](NC(=O)[C@H](CCCCN)NC(=O)[C@H](CCCCN)NC(=O)[C@H](Cc1c[nH]cn1)NC(=O)[C@H](CC(C)C)NC(=O)[C@H](CCCCN)NC(=O)[C@H](Cc1ccccc1)NS(=O)(=O)c1ccc(C)cc1)C(=O)N[C@@H](CC(C)C)C(=O)N[C@@H](CCCCN)C(=O)N[C@H](C(=O)N[C@@H](CC(C)C)C(N)=O)C(C)C [BP275] (HELM PEPTIDE1{[Cc1ccc(S(=O)(=O)[*:2])cc1].F.K.L.H.K.K.I.L.K.V.L.[am]}$$$$V2.0)
growth inhibition against A. baumannii ATCC 19,606 (A. baumannii ATCC 19606): ≥ 93%

CCCC(=O)NCCCC[C@H](NC(=O)[C@@H](NC(=O)[C@H](CCCCN)NC(=O)[C@H](CCCCN)NC(=O)[C@@H](Cc1ccccc1)NC(=O)[C@H](CC(C)C)NC(=O)[C@H](CCCCN)NC(=O)[C@H](CCCCN)NC(C)=O)[C@@H](C)CC)C(=O)N[C@@H](CCCCN)C(=O)N[C@@H](Cc1ccc(O)cc1)C(=O)N[C@@H](CC(C)C)C(N)=O [BP474]
growth inhibition against A. baumannii ATCC 19,606 (A. baumannii ATCC 19606): ≥ 93%

Colistin
mortality after 24h ([2]; 50 µg/larvae (10 μl of 5 mg/ml), 30 °C): 50%
LD50 ([2]; 10 μl injected, viability at 48h): 5 mg/mL
